In the library only some 4.9% were active in any assay of this set; here they are far more common.
HSF1 inh – HSF1 inhibition. activity change, negative = inhibition, % at 7.5 µM (by protocol). 300,000 tested, 0.77% active. NIH3T3-HGL HSE-luciferase, MG132-induced, luminescence 8 h; stronger effect = lower value;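 active means more than half of replicate wells show activity change below -50%, luminescence cut by over half; inconclusive means some wells, but at most half, below -50%; inactive means no replicate well below -50%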;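 further: luciferase reports HSF-1 transcriptional activity via heat shock element; 0% = median of DMSO wells and -100% = zero luminescence signal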
PHOSPHO1 inh – PHOSPHO1 (human) inhibition; inhibition, % at 13.3 µM; 290,000 tested, 1.1% active; Q8TCT1; AID 1565; recombinant PHOSPHO1, absorbance phosphatase assay; in the data active means inhibition above about 60%
CHT inh – inhibits the human high affinity choline transporter; Q9GZV3; CHT-expressing cells, membrane potential dye, choline response; stronger effect = lower value; B-score at 10 µM; 310,000 tested, 0.86% active;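 active means B-score over 3 SD under the library average, and starting fluorescence ratio not unusually high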;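 further: choline stimulus applied at its EC90 after an EC20 pre-addition; B-score computed on integrated fluorescence ratio after choline addition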
Target sequence (Q9GZV3 whole entry, looked up): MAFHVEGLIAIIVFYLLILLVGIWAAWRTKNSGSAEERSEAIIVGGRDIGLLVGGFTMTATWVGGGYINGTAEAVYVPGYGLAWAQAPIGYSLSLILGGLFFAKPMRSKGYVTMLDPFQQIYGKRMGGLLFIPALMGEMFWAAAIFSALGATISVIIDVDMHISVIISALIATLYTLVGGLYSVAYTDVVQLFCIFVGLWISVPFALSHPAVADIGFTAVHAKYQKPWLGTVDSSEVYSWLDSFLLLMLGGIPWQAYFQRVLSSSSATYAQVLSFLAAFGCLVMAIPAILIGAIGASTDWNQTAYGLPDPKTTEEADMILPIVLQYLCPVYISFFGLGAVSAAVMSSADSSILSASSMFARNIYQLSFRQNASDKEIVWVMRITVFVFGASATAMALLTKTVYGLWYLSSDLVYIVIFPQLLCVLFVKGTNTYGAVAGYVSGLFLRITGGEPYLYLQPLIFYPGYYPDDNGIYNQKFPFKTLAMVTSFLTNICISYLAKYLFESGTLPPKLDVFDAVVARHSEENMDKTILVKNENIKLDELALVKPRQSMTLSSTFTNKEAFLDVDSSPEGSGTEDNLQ
CHT PAM – allosterically activates the human high affinity choline transporter | Q9GZV3 | CHT-expressing cells, membrane potential dye, choline EC20; stronger effect = higher value; LV-AA mutant CHT in HEK293 cells | B-score at 10 µM | 310,000 tested, 0.49% active | AID 488977;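 active means initial fluorescence not abnormally high and integrated response B-score, plate-corrected, over 3 SD above library mean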
HSF1 activator – increases HSF-1 driven luciferase reporter signal | 300,000 tested, 1.7% active | activation, % at 9 µM | NIH3T3-HGL HSF-1 luciferase reporter, MG132, 8 h; 100% = twice DMSO control signal | AID 504408;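 active means mean replicate activation of at least 50% with a set share of replicates each reaching 50%; inconclusive means only one of those two conditions met; inactive means mean below 50% and too few replicates reaching it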;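 further: 0% = median of the neutral control wells and 100% = twice that signal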
Lipid droplet – modulators of hepatic lipid droplet formation | 240,000 tested, 0.4% active | AML12 mouse hepatocytes, oleate lipid droplets, BODIPY imaging | AID 1656 | inhibition, % at 6.5 µM;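 active means lipid droplet intensity inhibited by at least 50%, with more than 500 cells counted; inconclusive means wells with under 300 cells, treated as cytotoxic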
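Assay system: AML12 mouse liver cells | Compound: 6.5 µM single-point dosing | Schedule: Overnight exposure | Technique: Fluorescence imaging, 20x objective, two fields per well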
Numbers without * were called inactive; i = inactive; ? = inconclusive; . = not tested or not shown.

SMILES	HSF1 inh	PHOSPHO1 inh	CHT inh	CHT PAM	HSF1 activator	Lipid droplet
COc1cccc(-c2nc3ccccc3s2)c1O	39	24	i	i	90*	29
Cc1ccc(-n2c(N)c(C(=O)N3CCCCC3)sc2=S)cc1	8	76*	i	i	4	-2
CC(C)(C)C(=O)Nc1ccc(NC(=O)c2ccco2)nc1	-91*	36	i	i	-91	-11
CCCCn1c(N)c(N(CCOC)C(=O)CCNC(=O)c2ccc(Cl)cc2)c(=O)[nH]c1=O	-8	.	i	i	-4	.
Brc1ccc(-c2cnnc(N3CCCC3)n2)cc1	6	21	i	i	-4	.
CCOC(=O)c1c(C)oc2c1c1c(c3ccccc32)OCN(Cc2cccnc2)C1	.	-14	.	.	.	14
N/C(=N\OC(=O)COc1ccc(Br)cc1Cl)c1ccncc1	.	-10	i	i	.	11
O=C(NCc1cccnc1)C(=O)NCC1OCCN1S(=O)(=O)c1ccc(Cl)cc1 (configuration not stated)	-5	-21	i	i	-23	16
CCc1cccc(NC(=O)C2CCCN2S(=O)(=O)c2ccc3c(c2)CC(C)N3C(C)=O)c1 (configuration not stated)	6	39	i	i	11	-5
Cn1c(SCC(=O)NCc2ccco2)nnc1-c1cccs1	22	0	i	i	55*	-5
O=C1c2cccc3cccc(c23)C(=O)N1OS(=O)(=O)c1ccccc1	87	-14	i	i	118*	-1
O=C(CSc1ncc(-c2ccccc2)[nH]1)Nc1ccccc1	1	17	i	i	9	20
Fc1ccc(Nc2nc(N3CCOCC3)nc(N3CCOCC3)n2)cc1	-6	28	i	i	-6	4
O=C(Nc1cccnc1)c1cc(-c2cc(Cl)ccc2O)n[nH]1	1	42	i	i	-1	4
CN1CCc2nc(SCc3ccc(Cl)cc3)c(C#N)c(-c3cccs3)c2C1	156	.	i	i	190*	.
O=C(Nc1cccc(-c2ccc(F)cc2)c1)C1CCCN(C(=O)c2cscn2)C1 (configuration not stated)	-71*	15	i	i	-77	-1
O=C(N/N=C/c1ccccc1Cl)c1cccc(F)c1	42	14	i	i	73*	.
COCCCNC(=O)c1ccc2nc(Cc3ccc(OC)cc3)oc2c1	17	19	i	i	31	-1
COc1ccc(-c2noc(N3CCC(C(=O)NCCCN4CC(C)CC(C)C4)CC3)n2)cc1 (configuration not stated)	-77*	22	i	i	-82	-2
Cc1c(C(=O)C(=O)NCc2cccs2)c2ccccc2n1C	-92*	5	i	i	-93	-5
CC(=O)Nc1ccc(S(=O)(=O)NC2=C(N3CCN(C)CC3)C(=O)c3ccccc3C2=O)cc1	13	34	i	i	9	-23
Cc1ccccc1Nc1nnc(SCC(=O)NC(=O)NCc2ccco2)s1	5	82*	i	i	36	.
Cc1ccccc1-c1n[nH]c(=S)n1/N=C/c1c(C)nn(-c2ccccc2)c1C	0	22	i	i	11	-10
COc1cc2c(cc1OC)/C(=C/C(=O)c1ccc(F)cc1)NCC2	1	-5	i	i	-2	-16
CCN(CC)C(=O)N1CCN(S(=O)(=O)c2c(C)cc(C)cc2C)CC1	3	-10	i	i	13	-17
SMILES	HSF1 inh	PHOSPHO1 inh	CHT inh	CHT PAM	HSF1 activator	Lipid droplet
O=C(O)C1CCCCC1C(=O)Nc1ccc2c(c1)OCCO2 (configuration not stated)	-65*	1	i	i	-72	.
O=C(N/N=C/c1ccccc1F)c1csc2c1CCCC2	46	15	i	i	65*	.
COc1cccc(NC(=S)N(CCCN2CCCC2)Cc2ccco2)c1	6	1	i	i	45	-4
CN(C)S(=O)(=O)N(CC(=O)Nc1ccccc1F)c1ccccc1	-2	-26	i	i	5	-4
CCCN1C(=O)SC(CC(=O)Nc2ccccc2)C1=O (configuration not stated)	-11	7	i	i	-2	.
CC(=O)c1c(C)[nH]c(C(=O)Nc2ccc(C)c(S(=O)(=O)N(C)C)c2)c1C	13	48	i	i	16	4
CCCOc1ccc(/C=N/Nc2ccc(C(=O)O)cc2)c(OCCC)c1	-56*	-85	.	.	-52	13
CCCN(CCC)CCCNC(=S)Nc1ccc2nc(N3CCCC3)cc(C)c2c1	2	1	-9.5*	i	4	3
COc1ccc(S(=O)(=O)N2CCCCCC2)cc1C(=O)OCC(=O)NC(C)(C)C	-68*	-4	i	i	-75	10
CCOC(=O)CNC(=O)CSc1nnc(-c2ccco2)n1Cc1ccco1	-4	92*	i	i	-5	.
COc1ccc(S(N)(=O)=O)cc1C(=O)NCCCN1CCN(c2cccc(Cl)c2)CC1	-2	66*	i	i	-11	.
COc1ccc(-n2cccc2/C=C2/NC(=O)N(c3cccc(Cl)c3)C2=O)cc1	-63*	-28	i	i	-66	0
O=c1c2ccccc2ncn1-c1ccc([N+](=O)[O-])cc1Cl	-41	.	i	i	-52	-2
CCOC(=O)c1c(C)[nH]c(C)c1S(=O)(=O)N1CCN(c2ccc(F)cc2)CC1	28	23	i	i	63*	3
O=C(NC1CCN(S(=O)(=O)c2ccccc2)CC1)c1ccccc1	1	36	i	i	-1	-27
O=C1c2ccccc2C(=O)c2c1ccc(C(=O)N1CCCCC1)c2NCCO	-7	27	i	i	-2	.
O=C(Nc1ccccc1F)c1ccc(-c2cccc([N+](=O)[O-])c2)o1	25	-37	i	i	51*	2
CCC(C)NC(=O)c1ccc(N2CC3CC(C2)c2cccc(=O)n2C3)c(NC(=O)c2ccc(Br)o2)c1 (configuration not stated)	-9	22	i	i	-6	-14
Cc1ccc(Nc2ccc([N+](=O)[O-])ccc2=O)cc1	1	.	i	i	14	.
CCNc1nc(Cl)nc(N(NC(C)=O)C(C)C)n1	-3	16	i	i	6	0
Oc1c(Cl)cc(Cl)cc1/C=C/c1ccc2cccc(O)c2n1	9	-46	i	i	14	-18
COc1ccc(C)cc1NC(=O)CNC(c1ccccc1)c1ccc(C)cc1 (configuration not stated)	1	36	i	i	-6	-117
